Test results as given in ChEMBL document CHEMBL4130437, “Bioassay-Guided Isolation of Antibacterial Metabolites from Emericella sp. TJ29” (J Nat Prod, 2017).
In brackets after ≈: the same amount, converted by molar mass. Activity calls are given as the source filed them. The calls are words filed in the database; no cut-off is given here.

What was measured:
Staphylococcus aureus = test: Antibacterial activity against methicillin-resistant Staphylococcus aureus ATCC 43300 after 16 hrs by broth microdilution method; format: functional; conditions: ATCC 43300, 16 h
Enterococcus faecalis = test: Antibacterial activity against Enterococcus faecalis ATCC 29212 after 16 hrs by broth microdilution method; format: functional; conditions: ATCC 29212, 16 h
In short: (§1)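 Broth microdilution MIC with the inoculum standardized to about 5 × 10^5 CFU/mL. Plates were incubated 16 h at 37 °C. MIC was taken as the lowest concentration with no visible bacterial growth. Each experiment was run three times.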

Klebsiella pneumoniae = test: Antibacterial activity against Klebsiella pneumoniae ATCC 700603 after 16 hrs by broth microdilution method; format: functional; conditions: Klebsiella pneumoniae, 700603, 16 h; in short: as §1
Escherichia coli [1] = test: Antibacterial activity against ESBL-producing Escherichia coli ATCC 35218 after 16 hrs by broth microdilution method; format: functional; conditions: ATCC 35218, 16 h; in short: as §1
Pseudomonas aeruginosa = test: Antibacterial activity against Pseudomonas aeruginosa ATCC 15442 after 16 hrs by broth microdilution method; format: functional; conditions: ATCC 15442, 16 h; in short: as §1
Escherichia coli [2] = test: Bactericidal activity against ESBL-producing Escherichia coli ATCC 35218 after 2 to 24 hrs by time kill assay; format: functional, organism-based
In short: (§2)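 Overnight MHB culture was diluted into fresh MHB at 5 × 10^5 CFU/mL. Tubes got varied compound concentrations, with untreated inoculated medium as control, and were shaken at 37 °C. At 2, 4, 6, 8, 12 and 24 h, samples were serially diluted, plated on tryptic soy agar and incubated overnight at 37 °C, then colonies were counted. Done at least three times, mean/SD.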

BEAS-2B = test: Cytotoxicity against human BEAS2B cells assessed as reduction in cell viability at 0.064 to 40 uM after 48 hrs by MTS assay; format: cell-based
In short: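 BEAS-2B cells grown in RPMI-1640 or DMEM with 10% FBS at 37 °C under 5% CO2. Seeded at 1 × 10^5 cells/mL and left to adhere 12 h. Exposed to compound at various concentrations in triplicate for 48 h, with cisplatin and paclitaxel as positive controls. MTS was added for 4 h, then cells were lysed in SDS/DMF and OD read at 490 nm. IC50 by Reed–Muench.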

Escherichia coli [3] = test: Bacteriostatic activity against ESBL-producing Escherichia coli ATCC 35218 after 2 to 24 hrs by time kill assay; format: functional, organism-based; in short: as §2

| SMILES | MIC (Staphylococcus aureus) | MIC (Enterococcus faecalis) | MIC (Klebsiella pneumoniae) | MIC (Escherichia coli [1]) | MIC (Pseudomonas aeruginosa) | Activity (Escherichia coli [2]) | Activity (BEAS-2B) | Activity (Escherichia coli [3]) |
| --- | --- | --- | --- | --- | --- | --- | --- | --- |
| CC1(C)C(=O)C=C[C@@]2(C)[C@H]1CC[C@@]13C[C@@]4(C)C=C5C(=O)OC[C@]51[C@@]1(CO1)[C@@H](C4=O)[C@@H]23 | > 128 µg/mL | > 128 µg/mL | > 128 µg/mL | 32 µg/mL (≈ 78.3 µM) | 64 µg/mL (≈ 157 µM) |  |  |  |
| COc1cccc2c1CO[C@@H]2C[C@@H](O)[C@@H](O)[C@H]1O[C@@H]1C | > 128 µg/mL | > 128 µg/mL | > 128 µg/mL | > 128 µg/mL | > 128 µg/mL |  |  |  |
| CO/N=C(\C(=O)N[C@@H]1C(=O)N2C(C(=O)O)=C(CSc3nc(=O)c(O)nn3C)CS[C@H]12)c1csc(N)n1 [CEFTRIAXONE] |  |  | 1 µg/mL (≈ 1.8 µM) |  | 1 µg/mL (≈ 1.8 µM) |  |  |  |
| COc1cccc(/C=C/[C@@H](O)[C@@H](O)[C@H]2O[C@@H]2C)c1CO | 64 µg/mL (≈ 228 µM) | > 128 µg/mL | > 128 µg/mL | 32 µg/mL (≈ 114 µM) | 32 µg/mL (≈ 114 µM) |  |  |  |
| CCC[C@H](O)[C@H](O)C[C@H]1OCc2cccc(OC)c21 | > 128 µg/mL | 32 µg/mL (≈ 120 µM) | > 128 µg/mL | 8 µg/mL (≈ 30 µM) | 32 µg/mL (≈ 120 µM) |  |  |  |
| CCC[C@H](O)[C@H](O)C[C@H]1OCc2c(OC)cccc21 | 32 µg/mL (≈ 120 µM) | 32 µg/mL (≈ 120 µM) | 16 µg/mL (≈ 60.1 µM) | 4 µg/mL (≈ 15 µM) | 4 µg/mL (≈ 15 µM) | Active | Non-Toxic |  |
| C=C1[C@H]2C(=O)[C@]3(C)C=C4C(=O)OC[C@]14[C@@]1(CC[C@H]4C(C)(C)C(=O)C=C[C@]4(C)[C@H]21)C3 | 64 µg/mL (≈ 163 µM) | > 128 µg/mL | 64 µg/mL (≈ 163 µM) | 32 µg/mL (≈ 81.5 µM) | 32 µg/mL (≈ 81.5 µM) |  |  |  |
| O=C(N[C@H](CO)[C@H](O)c1ccc([N+](=O)[O-])cc1)C(Cl)Cl [CHLORAMPHENICOL] |  | 16 µg/mL (≈ 49.5 µM) |  |  |  |  |  |  |
| C=C1[C@H]2C(=O)[C@]3(C)C=C4C(=O)OC[C@]14[C@@]1(CC[C@H]4C(C)(C)C(=O)C=C[C@]4(C)[C@]21O)C3 | > 128 µg/mL | > 128 µg/mL | > 128 µg/mL | 64 µg/mL (≈ 157 µM) | > 128 µg/mL |  |  |  |
| C=C1[C@H]2C(=O)[C@@]3(C)C[C@]4(CC[C@H]5C(C)(C)C(=O)C=C[C@]5(C)[C@H]24)[C@@]12COC(=O)[C@@H]2[C@H]3O | 32 µg/mL (≈ 78 µM) | 32 µg/mL (≈ 78 µM) | 32 µg/mL (≈ 78 µM) | 2 µg/mL (≈ 4.87 µM) | 8 µg/mL (≈ 19.5 µM) |  | Non-Toxic | Active |
| NCC[C@H](O)C(=O)N[C@@H]1C[C@H](N)[C@@H](O[C@H]2O[C@H](CN)[C@@H](O)[C@H](O)[C@H]2O)[C@H](O)[C@H]1O[C@H]1O[C@H](CO)[C@@H](O)[C@H](N)[C@H]1O [AMIKACIN] |  |  |  | 2 µg/mL (≈ 3.42 µM) |  |  |  |  |
